Data set [1] in a line: melting temperature; fluorescence melt of hairpins on a sequencing array, two-state fit, raised by 9.35 °C to match UV melts. As to conditions: sodium 0.088 M. The method, boiled down: (§1)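 Folding enthalpy and melting temperature come from bootstrapped two-state fits to Cy3 fluorescence of library hairpins carrying annealed Cy3 and quencher oligos on a sequenced MiSeq flow cell. Imaging was done in 50 mM Na-HEPES pH 8.0, 25 mM NaCl, stepping by 2.5 °C up to 60 °C, and signals were normalised to pre-quench Cy3 and to control constructs. Results of four replicates were combined by inverse variance, and fitted temperatures were raised by 9.35 °C to match UV melts.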

Data set [2] in a line: folding enthalpy; higher = less favourable; fluorescence melt of hairpins on a sequencing array, two-state fit. As to conditions: sodium 0.088 M. The method, boiled down:
as §1

GTTGACACGAAAGTGAAC (((..(((....)))))): the Tm in data set [1] is 34.1 °C. Further, the folding enthalpy in data set [2] is -14.2 kcal/mol.

In the case of GTTGACCGAAAGGTGAAC (((.(((....))).))), the Tm in data set [1] was 48.4 °C. Moreover, the folding enthalpy in data set [2] is -27 kcal/mol.

Regarding GTTGACGAAAGTCAGAAC ((((((....)))..))), the Tm in data set [1] came out at 36.5 °C. Also, the folding enthalpy in data set [2] was -10.4 kcal/mol.

For the sequence GTTGACGAAAGTCGAAC ((((((....))).))), in data set [1], the Tm came to 45.4 °C. Moreover, in data set [2], the folding enthalpy was -18.4 kcal/mol.

Regarding GTTGACGGAAACGCCAAC ((((.((....)).)))), in data set [1], the Tm turned out to be 49.6 °C. Also, the folding enthalpy in data set [2] is -39.8 kcal/mol.

With GTTGACGGAAACGTCAAC (((((((....))))))), the Tm in data set [1] is 66.9 °C. In data set [2], the folding enthalpy is -33.6 kcal/mol.

As to GTTGACGGAAACGTCGAC ((.((((....)))).)), the Tm in data set [1] was found to be 54.8 °C. Also, in data set [2], the folding enthalpy is -43.4 kcal/mol.

Turning to GTTGACGGAAACGTTAAC (((.(((....))).))), the Tm in data set [1] amounted to 47.1 °C. Besides, the folding enthalpy in data set [2] is -27 kcal/mol.

For the sequence GTTGAGCCGAAAGGCAAC (((..(((....)))))), the Tm in data set [1] is 38.8 °C. The folding enthalpy in data set [2] is -10.6 kcal/mol.

As to GTTGAGGGAAACCTCAAC (((((((....))))))), the Tm in data set [1] was found to be 59.8 °C. Further, the folding enthalpy in data set [2] is -42.2 kcal/mol.

As for GTTGATGGAAACATCGAC ((.((((....)))).)), in data set [1], the Tm came out at 48.5 °C. Moreover, the folding enthalpy in data set [2] was -35.9 kcal/mol.

With GTTGCACGAAAGTGGAAC (((.(((....))).))), the Tm in data set [1] was 56.6 °C. The folding enthalpy in data set [2] is -35.5 kcal/mol.

As to GTTGCACGAAAGTGTAAC (((.(((....))).))), the Tm in data set [1] was 55.5 °C. Besides, the folding enthalpy in data set [2] is -29.8 kcal/mol.

Regarding GTTGCAGAAATGCAAC ((((((....)))))), the Tm in data set [1] was 57.5 °C. The folding enthalpy in data set [2] is -35.3 kcal/mol.

In the case of GTTGCAGGAAACCGCAAC (((((.(....).))))), in data set [1], the Tm worked out at 51.5 °C. In data set [2], the folding enthalpy was -43.8 kcal/mol.

Regarding GTTGCAGGAAACTGCAGC (.(((((....))))).), the Tm in data set [1] came to 51.5 °C. Further, the folding enthalpy in data set [2] was -17.4 kcal/mol.

For the sequence GTTGCCGAAAGGCAGAAC ((((((....)))..))), the Tm in data set [1] was 37.3 °C. In data set [2], the folding enthalpy is -8.61 kcal/mol.

Take GTTGCCGAAAGGCATAAC ((((((....)))..))): the Tm in data set [1] worked out at 36.8 °C. The folding enthalpy in data set [2] is -9 kcal/mol.

In the case of GTTGCCGAAAGGCCCAAC ((((((....)))..))), the Tm in data set [1] worked out at 29.4 °C. Also, the folding enthalpy in data set [2] was -6.79 kcal/mol.

For GTTGCCGAAAGGCTAAC ((((((....))).))), the Tm in data set [1] turned out to be 42.3 °C. Moreover, the folding enthalpy in data set [2] was -14 kcal/mol.

Consider GTTGCCGAAAGGCTCAAC ((((((....)))..))), for which, in data set [1], the Tm amounted to 29.8 °C. Further, in data set [2], the folding enthalpy is -7.95 kcal/mol.

As for GTTGCCGCGAAAGCGAAC (((..(((....)))))), the Tm in data set [1] was 35.6 °C. In data set [2], the folding enthalpy was -12.6 kcal/mol.

GTTGCCGGAAACGACAAC ((((.((....)).)))): in data set [1], the Tm came to 48.5 °C. Besides, the folding enthalpy in data set [2] is -28 kcal/mol.

Take GTTGCGCGAAAGCGAAAC (((.(((....))).))): the Tm in data set [1] was determined as 59.5 °C. The folding enthalpy in data set [2] was -27.8 kcal/mol.

For the sequence GTTGCGGGAAACCGCAGC (.(((((....))))).), the Tm in data set [1] was determined as 56.4 °C. Further, the folding enthalpy in data set [2] was -14.2 kcal/mol.

With GTTGCTGGAAACAGCGAC ((.((((....)))).)), the Tm in data set [1] was determined as 54.3 °C. The folding enthalpy in data set [2] is -39.6 kcal/mol.

On to GTTGCTGGAAACAGTAGC (.(.(((....))).).), for which, in data set [1], the Tm worked out at 35.3 °C. The folding enthalpy in data set [2] is -19.7 kcal/mol.

For the sequence GTTGGACCGAAAGGTAAC (((..(((....)))))), in data set [1], the Tm was 35.8 °C. In addition, the folding enthalpy in data set [2] was -20 kcal/mol.

Take GTTGGAGGAAACTTCAAC ((((.((....)).)))): the Tm in data set [1] came to 41.9 °C. For the same sequence, the folding enthalpy in data set [2] was -31.4 kcal/mol.

On to GTTGGCCGAAAGGCTAAC (((.(((....))).))), for which the Tm in data set [1] is 58.3 °C. Moreover, the folding enthalpy in data set [2] was -28.6 kcal/mol.

On to GTTGGCGAAAGCCCAAAC ((((((....)))..))), for which the Tm in data set [1] is 24.8 °C. The folding enthalpy in data set [2] is -7.1 kcal/mol.

Take GTTGGCGAAAGCCGTAAC ((((((....)))..))): the Tm in data set [1] was found to be 33.4 °C. Besides, the folding enthalpy in data set [2] is -9.54 kcal/mol.

On to GTTGGCGGAAACGCCGAC ((.((((....)))).)), for which the Tm in data set [1] came out at 59.4 °C. The folding enthalpy in data set [2] was -25 kcal/mol.

With GTTGGCGGAAACGCTGAC ((..(((....)))..)), the Tm in data set [1] is 45 °C. For the same sequence, the folding enthalpy in data set [2] was -16.8 kcal/mol.

On to GTTGGCGGAAACGTCGAC ((.(.((....)).).)), for which the Tm in data set [1] amounted to 47.6 °C. In addition, the folding enthalpy in data set [2] was -19.1 kcal/mol.

For GTTGGGACGAAAGTCAAC (((..(((....)))))), the Tm in data set [1] stood at 41.5 °C. Also, the folding enthalpy in data set [2] was -19.6 kcal/mol.

For the sequence GTTGGGGCGAAAGCCAAC (((..(((....)))))), in data set [1], the Tm is 46 °C. Also, the folding enthalpy in data set [2] is -16.5 kcal/mol.

Consider GTTGGTCGAAAGACAAC (((.(((....)))))), for which, in data set [1], the Tm is 45.7 °C. Also, the folding enthalpy in data set [2] was -20.4 kcal/mol.

As for GTTGGTCGAAAGACGAAC (((.(((....))).))), the Tm in data set [1] came to 48.1 °C. In addition, the folding enthalpy in data set [2] was -29.9 kcal/mol.

With GTTGGTGCGAAAGCAAAC (((..(((....)))))), the Tm in data set [1] stood at 43 °C. In data set [2], the folding enthalpy is -20.7 kcal/mol.

As to GTTGGTGGAAACACTAAC (((.(((....))).))), the Tm in data set [1] is 45 °C. The folding enthalpy in data set [2] is -29.6 kcal/mol.

As for GTTGGTGGAAACACTAGC (.(.(((....))).).), in data set [1], the Tm worked out at 27.8 °C. Further, the folding enthalpy in data set [2] is -9.95 kcal/mol.

GTTGGTGGAAACATCAAC ((((.((....)).)))): in data set [1], the Tm was determined as 46.5 °C. The folding enthalpy in data set [2] is -37.8 kcal/mol.

With GTTGGTGGAAACGCTAAC (((.(.(....).).))), the Tm in data set [1] was 30.7 °C. Besides, the folding enthalpy in data set [2] is -14 kcal/mol.

Consider GTTGTACGAAAGTAAAAC (((.(((....))).))), for which the Tm in data set [1] amounted to 38.8 °C. Further, in data set [2], the folding enthalpy was -26.7 kcal/mol.

As to GTTGTAGGAAACTACAAC (((((((....))))))), the Tm in data set [1] came to 56.1 °C. In addition, the folding enthalpy in data set [2] is -40.5 kcal/mol.

For the sequence GTTGTAGGAAACTATGAC ((..(((....)))..)), the Tm in data set [1] was 26.6 °C. Further, in data set [2], the folding enthalpy is -14.1 kcal/mol.

As to GTTGTCCGAAAGGAAAAC (((.(((....))).))), in data set [1], the Tm is 44.9 °C. For the same sequence, the folding enthalpy in data set [2] is -26.9 kcal/mol.

Take GTTGTCCGAAAGGAGAAC (((.(((....))).))): the Tm in data set [1] worked out at 51.2 °C. Moreover, in data set [2], the folding enthalpy was -28.5 kcal/mol.

With GTTGTCGAAAGACCAAAC ((((((....)))..))), in data set [1], the Tm is 26 °C. For the same sequence, the folding enthalpy in data set [2] was -10.6 kcal/mol.

Consider GTTGTCGAAAGACCAAC ((((((....))).))), for which the Tm in data set [1] turned out to be 38 °C. Moreover, the folding enthalpy in data set [2] is -20.4 kcal/mol.

Consider GTTGTCGAAAGACGAAC ((((((....))).))), for which the Tm in data set [1] was 39.8 °C. In data set [2], the folding enthalpy is -17.9 kcal/mol.

For GTTGTCGAAAGACGGAAC ((((((....)))..))), the Tm in data set [1] was 31.3 °C. Besides, in data set [2], the folding enthalpy was -10.3 kcal/mol.

With GTTGTCGCGAAAGCGAAC (((..(((....)))))), the Tm in data set [1] worked out at 56.9 °C. Further, the folding enthalpy in data set [2] was -15.7 kcal/mol.
